High-throughput results from PubChem BioAssay.
An excerpt weighted towards active compounds, which were near 2.5% of everything screened.
TDP2 absorb – human TDP2 enzyme inhibitors, primary screen, biochemical, epi absorbance, recombinant enzyme | inhibition, % at 12.8 µM | actives 0.34% (n = 370,000) | T5PNP hydrolysis, p-nitrophenol absorbance 415 nm | AID 720702, 2013;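 active = inhibition above the mean of all tested compounds plus 3 SD, set per campaign, cut at about 25% in these data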
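Read-out basis: percent inhibition. System: recombinant human TDP2. Buffer or medium: Mg2+-containing Tris-HCl buffer, pH 7.5. Repeats: single replicate. Timing: reaction 2 h, 37 °C. Benchmarks: high control without enzyme, low control DMSO plus TDP2. Probe or stimulus: 5 mM T5PNP. Doses: 12.8 µM only. Measured by: epi absorbance of p-nitrophenol freed from T5PNP by hydrolysis.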
PRMT1 inh – PRMT1 methyltransferase inhibitors, primary screen, biochemical, fluorescence polarization; Protein arginine N-methyltransferase 1 (Homo sapiens), Q99873; recombinant PRMT1, activity-based probe fluorescence polarization; inhibition, % at 2.79 µM; actives 1.3% (n = 370,000);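 active = inhibition above about 21% made by adding two undisclosed values, limit read from the data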
GSTO1 counter – inhibitors of recombinant GSTO1, primary screen, counter-screen for RBBP9 inhibitor project, biochemical, fluorescence polarization; inhibition, % at 5.96 µM; actives 1.1% (n = 300,000); Glutathione S-transferase omega-1 (Homo sapiens), P78417; activity-based probe fluorescence polarization;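 active = inhibition above the campaign mean inhibition plus 3 SD, cut at about 35% in these data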
CTSL1 counter – Fasciola hepatica cathepsin L1 inhibitors, primary screen, counter-screen for PFM18AAP inhibitor project, biochemical, QFRET, fluorogenic peptide substrate; recombinant F. hepatica cathepsin L1, Z-Leu-Arg-MCA fluorescence; inhibition, % at 5.96 µM; actives 0.49% (n = 300,000); AID 1906, 2009;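 active = inhibition above the mean of all tested compounds plus 3 SD, set per screening campaign, cut at about 17% in these data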
PAD4 inh – human PAD4 inhibitors, primary screen, biochemical, fluorescence polarization, 1536-well format; inhibition, % at 6.36 µM; recombinant PAD4, RCA probe fluorescence polarization; Protein-arginine deiminase type-4 (Homo sapiens), Q9UM07; actives 0.41% (n = 330,000);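 active = percent inhibition above a cutoff equal to the mean of all tested compounds plus 3 SD, cut at about 15% in these data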
Target sequence (Q9UM07 whole entry, looked up): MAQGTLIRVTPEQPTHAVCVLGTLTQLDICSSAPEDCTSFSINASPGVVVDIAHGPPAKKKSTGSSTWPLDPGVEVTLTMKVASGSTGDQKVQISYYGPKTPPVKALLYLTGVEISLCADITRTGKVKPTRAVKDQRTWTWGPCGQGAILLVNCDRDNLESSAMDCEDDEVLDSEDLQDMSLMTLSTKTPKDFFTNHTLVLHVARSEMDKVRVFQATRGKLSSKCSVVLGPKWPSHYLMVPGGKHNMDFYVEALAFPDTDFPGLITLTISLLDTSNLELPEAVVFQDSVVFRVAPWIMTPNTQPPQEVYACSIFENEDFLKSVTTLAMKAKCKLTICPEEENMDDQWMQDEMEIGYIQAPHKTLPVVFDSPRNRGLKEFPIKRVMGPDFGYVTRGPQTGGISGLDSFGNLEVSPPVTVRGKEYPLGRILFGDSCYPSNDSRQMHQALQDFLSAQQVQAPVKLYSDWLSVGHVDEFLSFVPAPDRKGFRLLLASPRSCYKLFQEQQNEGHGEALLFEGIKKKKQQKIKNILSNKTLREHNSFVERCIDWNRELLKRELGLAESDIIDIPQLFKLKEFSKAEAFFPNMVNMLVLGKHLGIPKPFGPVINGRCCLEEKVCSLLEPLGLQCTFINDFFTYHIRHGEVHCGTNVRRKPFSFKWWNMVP
PRMT1 inh conf – PRMT1 methyltransferase inhibitors, confirmation, biochemical, fluorescence polarization, triplicate; inhibition, % at 2.79 µM; actives 42% (n = 3,300); recombinant His-PRMT1, activity-based probe fluorescence polarization; shares compounds with PRMT1 inh;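 active = mean inhibition across replicates above the hit cutoff derived for the earlier primary screen, cut at about 22% in these data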
Numbers stand for hits; n = inactive; x = not tested or not shown.

SMILES	TDP2 absorb	PRMT1 inh	GSTO1 counter	CTSL1 counter	PAD4 inh	PRMT1 inh conf
Cc1ccc2c(c1)C(CS(=O)(=O)NCC(C)C)NC2 (centres undefined)	n	n	x	x	x	x
COc1ccc(C2C(C(=O)c3cccs3)=C(O)C(=O)N2c2cccc(C)n2)cc1 (centres undefined)	n	n	n	n	n	x
COC1=CC(=O)C(C2CC(=O)c3c(O)cc(O)cc3O2)=CC1=O (centres undefined)	n	48	x	x	x	89
O=S1(=O)CC2c3ccccc3CN2CN1Cc1ccc(F)cc1 (centres undefined)	n	n	x	x	x	x
O=C(O)/C=C/C(=O)Nc1ccccc1SC(F)(F)F	n	61	n	n	n	36
O=C(C1CCCN(C2CC(=O)N(c3ccc(F)cc3)C2=O)C1)N1CCCC1 (centres undefined)	n	n	x	x	x	x
COc1ccccc1C1C2=C(N=C3SCC(=O)N31)c1ccccc1CC2 (centres undefined)	n	36.9	n	n	n	n
Cc1ccc(O)c(C(C)c2c[nH]c3ccccc23)c1 (centres undefined)	n	n	x	x	x	x
CCCC/C=C1/[C@@H](CC)N(Cc2ccc(OC)cc2OC)C2=N[C@@H](c3ccccc3)CC(=O)N21	n	n	x	x	x	x
Cc1cc(C)c2c(=O)n(CC(=O)Nc3cccc(Cl)c3C)sc2n1	n	97	n	n	n	92
COc1ccc(/C=C2\SC(=S)N(CC(=O)N(C)C3CCS(=O)(=O)C3)C2=O)cc1 (centres undefined)	n	n	n	n	n	x
COC[C@H]1CCCN1c1ccc2c(c1)O[C@H]1CCN(C1)S2(=O)=O	n	n	x	x	x	x
Cc1c(Cc2ccc3c(c2)OCO3)sc(NC(=O)C2CC2)c1C(N)=O	n	30	n	n	n	n
C[n+]1c2n(c3ccccc31)N=C(c1ccccc1)CS2	n	48	n	n	n	n
COc1ccc2c(c1)cc1c(=O)n(CC(=O)NCCCN3CCOCC3)nc(C)n12	n	n	n	n	n	x
Cc1cc2c(c(=O)o1)C(c1cccs1)C(C#N)=C(N)O2 (centres undefined)	n	n	n	n	n	x
COC(=O)C1CN(Cc2cn(Cc3ccc(F)cc3)nn2)CCS(=O)(=O)N1Cc1ccc(OC)cc1 (centres undefined)	n	n	x	x	x	x
CCCCCCCCN1C(=O)[C@@H](CC(=O)NCCCC)C[C@@]2(C(=O)OC)C1=C[C@H](COCc1ccccc1)O[C@@H]2C	n	n	x	x	x	x
CCOC(=O)C1CSc2[nH]c(=O)sc2C1c1ccccc1 (centres undefined)	n	31	n	n	n	n
C=CCc1cccc2cc(C(=O)NNC(=O)c3ccncc3)c(=O)oc12	n	27	n	n	n	26
O=C(Nc1cccc(C(=O)O)c1)/C(=C\c1ccco1)NC(=O)c1ccc(Br)o1	n	34	n	n	n	n
O=C(C1CCCN(C2CC(=O)N(c3ccc(Cl)cc3)C2=O)C1)N1CCCC1 (centres undefined)	n	30	x	x	x	n
CC(C1=CCCCC1)c1cnn(C)c1 (centres undefined)	n	n	x	x	x	x
O=C1CC(Sc2nnnn2C2CCCCC2)C(=O)N1c1ccccc1 (centres undefined)	n	75	n	n	n	73
Cc1ccc(-c2nc3cnccn3c2Nc2c(C)cccc2C)o1	n	78.7	n	n	n	n
SMILES	TDP2 absorb	PRMT1 inh	GSTO1 counter	CTSL1 counter	PAD4 inh	PRMT1 inh conf
C/C(=N/Nc1ccnc2cc(Cl)ccc12)c1ccc(O)cc1	n	37	n	n	n	n
CC(=O)c1ccc(NCCCN2CCC(C(O)(c3ccccc3)c3ccccc3)CC2)cc1	n	n	x	x	x	x
CCOCCCNC(=O)c1cc2c(s1)-c1ccccc1SC2	n	40.2	n	n	n	n
CCN1/C(=C/C(=O)c2ccco2)Sc2ccccc21	n	45	n	n	n	n
O=c1oc2cc(O)ccc2cc1S(=O)(=O)c1ccccc1	n	n	n	n	n	x
Cc1ccc(NC(=O)c2nc(S(=O)(=O)Cc3ccccc3)ncc2Cl)cc1	n	38	n	n	n	23
O=C(CSc1nc2cc(S(=O)(=O)N3CCOCC3)ccc2o1)NC1CCCc2ccccc21 (centres undefined)	n	30	n	n	n	25
Cc1c(C(=O)OCC(C)C)[nH]c2c1C(=O)CC(c1ccco1)C2 (centres undefined)	n	31	n	n	n	n
C[C@H](CO)N1C[C@H](C)[C@H](CN(C)S(=O)(=O)c2cccc(F)c2)OCc2ccccc2-c2c(n(C)c3ccccc23)C1=O	n	34	x	x	x	n
